{"source": "ChEMBL document CHEMBL1156963", "about": "“Regioselective one-pot synthesis and anti-proliferative and apoptotic effects of some novel tetrazolo[1,5-a]pyrimidine derivatives” (Bioorg Med Chem, 2010)", "key": {"Ehrlich [1]": {"test_system": "Ehrlich", "assay": "Antitumor activity against mouse EAC cells transplanted in Albino mouse assessed as decrease in number of living cells at 10 mg/kg, po QD for 2 weeks using trypan blue staining by Neubauer hemocytometry relative to control", "format": "functional, organism-based", "set-up": "dose 10 mg/kg", "summary_of_the_method": "(§1)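 Female albino mice each received 0.2 ml EAC ascites intraperitoneally (stock aliquot diluted 1:50 in saline). Dosing was 10 mg/kg in 10% DMSO by gastric intubation, daily for 2 weeks from the day of inoculation, against a 10% DMSO vehicle group (12 mice per group). At the end, under ether, 0.2 ml saline was given ip and ascites aspirated 1 min later. Aliquot volume was measured. Live and dead cells were counted by trypan blue on a Neubauer haemocytometer. Mean ± SE, LSD.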"}, "Ehrlich [2]": {"test_system": "Ehrlich", "assay": "Induction of apoptosis in mouse EAC cells transplanted in Albino mouse assessed as increase in p53 level at 10 mg/kg, po QD for 2 weeks […] relative to control", "format": "functional, organism-based", "set-up": "dose 10 mg/kg"}, "[3]": {"assay": "Toxicity in Albino mouse assessed as mortality after 48 hrs", "format": "organism-based", "conditions": "in vivo"}, "[4]": {"assay": "Growth inhibition of mouse EAC cells at 25 ug/ml after 2 hrs using trypan blue staining by Neubauer hemocytometry", "format": "functional", "conditions": "Ehrlich, read-out: GI", "summary_of_the_method": "(§2)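 EAC cells at 2.5 × 10^5 cells/ml in PBS were exposed to three compound concentrations for 2 h at 37 °C in 5% CO2. An equal volume of trypan blue was then added. Stained (dead) and unstained cells were counted on a Neubauer haemocytometer, and percent dead cells was calculated per test.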"}, "[5]": {"assay": "Antitumor activity against mouse EAC cells transplanted in Albino mouse assessed as decrease in EAC-aliquot volume at 10 mg/kg, po QD for 2 weeks relative to control (Rvb= 5.77+/-0.39 ml)", "format": "functional, Ehrlich", "summary_of_the_method": "as §1"}, "[6]": {"assay": "Antitumor activity against mouse EAC cells transplanted in Albino mouse assessed as increase in cell mortality rate at 10 mg/kg, po QD for 2 weeks using trypan blue staining by Neubauer hemocytometry relative to control", "format": "functional, Ehrlich", "summary_of_the_method": "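Female albino mice given 0.2 ml EAC (1:50 dilution in saline of aliquot from stock mice) i.p.; dosed orally by gastric intubation in 10% DMSO daily for 2 weeks from day of inoculation, vehicle controls. At end, ascites collected after 0.2 ml saline i.p. under ether; alive/dead cells counted by trypan blue exclusion, percent dead per mouse; mean ± SE, LSD test.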"}, "[7]": {"assay": "Growth inhibition of mouse EAC cells at 50 ug/ml after 2 hrs using trypan blue staining by Neubauer hemocytometry", "format": "functional", "conditions": "Ehrlich, read-out: GI", "summary_of_the_method": "as §2"}, "[8]": {"assay": "Growth inhibition of mouse EAC cells at 100 ug/ml after 2 hrs using trypan blue staining by Neubauer hemocytometry", "format": "functional", "conditions": "Ehrlich, read-out: GI", "summary_of_the_method": "as §2"}, "HepG2": {"test_system": "HepG2", "assay": "Cytotoxicity against human HepG2 cells after 48 hrs by sulforhodamine B assay", "format": "functional, cell-based", "summary_of_the_method": "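HepG2 monolayers were treated with graded concentrations (0–100 range) for 48 h at 37 °C. Cells were then fixed and stained with sulforhodamine B, excess dye was removed with acetic acid, and bound dye was dissolved in Tris-EDTA for colorimetric reading. Survival fraction was plotted against concentration.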"}, "[9]": {"assay": "Antitumor activity against mouse EAC cells transplanted in Albino mouse assessed as increase in survival at 10 mg/kg, po QD for 2 weeks relative to control", "format": "functional, Ehrlich", "summary_of_the_method": "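Female albino mice inoculated i.p. with 0.2 ml 1:50 saline-diluted EAC; oral gavage in 10% DMSO daily between 10 and 12 AM for 2 successive weeks from inoculation day; vehicle-treated controls (12 mice per group). Survival percent = survived/total animals × 100.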"}, "Ehrlich [10]": {"test_system": "Ehrlich", "assay": "Antitumor activity against mouse EAC cells transplanted in Albino mouse assessed as decrease in total number of cells at 10 mg/kg, po QD for 2 weeks using trypan blue staining by Neubauer hemocytometry relative to control", "format": "functional, organism-based", "set-up": "dose 10 mg/kg", "summary_of_the_method": "as §1"}, "Ehrlich [11]": {"test_system": "Ehrlich", "assay": "Induction of apoptosis in mouse EAC cells transplanted in Albino mouse assessed as decrease in Bcl-2 level in cytoplasm of cells at 10 mg/kg, po QD for 2 weeks […] relative to control", "format": "functional, organism-based", "set-up": "dose 10 mg/kg"}, "Ehrlich [12]": {"test_system": "Ehrlich", "assay": "Antitumor activity against mouse EAC cells transplanted in Albino mouse assessed as increase in number of dead cells at 10 mg/kg, po QD for 2 weeks using trypan blue staining by Neubauer hemocytometry relative to control", "format": "functional, organism-based", "set-up": "dose 10 mg/kg", "summary_of_the_method": "as §1"}}, "note": "Calls of active or inactive are those of the source. The rule behind the calls is not given here.", "data": [{"smiles": "c1nc2nnnn2c2c1CCCC2", "values": [{"measurement": "Activity", "setting": "Ehrlich [1]", "result": "Active"}, {"measurement": "Activity", "setting": "Ehrlich [2]", "result": "Active"}, {"measurement": "LD50 at 48 h", "setting": "[3]", "result": 500, "unit": "mg/kg"}, {"measurement": "inhibition of growth at 25 µg/mL", "setting": "[4]", "result": 10, "unit": "%"}, {"measurement": "Activity", "setting": "[5]", "result": 2.52, "unit": "mL"}, {"measurement": "Activity", "setting": "[6]", "result": 8.24, "unit": "%"}, {"measurement": "inhibition of growth at 50 µg/mL", "setting": "[7]", "result": 25, "unit": "%"}, {"measurement": "inhibition of growth at 100 µg/mL", "setting": "[8]", "result": 45, "unit": "%"}, {"measurement": "Activity", "setting": "HepG2", "result": "Dose-dependent effect"}, {"measurement": "Activity", "setting": "[9]", "result": 83.33, "unit": "%"}, {"measurement": "Activity", "setting": "Ehrlich [10]", "result": "Active"}, {"measurement": "Activity", "setting": "Ehrlich [11]", "result": "Active"}, {"measurement": "Activity", "setting": "Ehrlich [12]", "result": "Active"}]}]}
